From ChEMBL document CHEMBL1122803, “Folate antagonists. 22. Antimalarial and antibacterial effects of 2,4-diamino-6-quinazolinesulfonamides” (1984)
In brackets after ≈: the same amount, converted by molar mass.

Assays:
Plasmodium berghei [1] = experiment: Antimalarial activity as survivor numbers at day 60 for drug-sensitive Plasmodium berghei infected mice (Mus musculus) at 80 mg/kg subcutaneous dose over 72 hr; assay type: functional
Summary of the method: (§1)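 Mice infected with drug-sensitive P. berghei got one subcutaneous dose in sesame or peanut oil 72 h postinfection. Read-out is the number of mice alive at 60 days postinfection, termed "cured", without subinoculation to confirm parasitological cure. Groups of five per dose, or 10 where indicated.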

Plasmodium berghei [2] = experiment: Antimalarial activity as survivor numbers at day 60 for drug-sensitive Plasmodium berghei infected mice (Mus musculus) at 320 mg/kg subcutaneous dose over 72 hrs; assay type: functional; summary of the method: as §1
Plasmodium berghei [3] = experiment: Antimalarial activity as survivor numbers at day 60 for drug-sensitive Plasmodium berghei infected mice (Mus musculus) at 40 mg/kg subcutaneous dose over 72 hr; assay type: functional; summary of the method: as §1
Plasmodium berghei [4] = experiment: Antimalarial activity as survivor number at day 60 against drug-sensitive Plasmodium berghei infected mice (Mus musculus) at 160 mg/kg subcutaneous dose after 72 hr; assay type: functional; summary of the method: as §1
Staphylococcus aureus [5] = experiment: In vitro antibacterial activity against […] S 18713.; assay type: functional
Summary of the method: (§2)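 Antibacterial testing in vitro by gradient-plate test. Read-out was the minimum inhibitory concentration, with values exceeding 25 reported as >25.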

Plasmodium berghei [6] = experiment: Antimalarial activity as change in MST for drug-sensitive Plasmodium berghei infected mice (Mus musculus) at 640 mg/kg subcutaneous dose over 72 hr; assay type: functional
Pseudomonas aeruginosa [7] = experiment: Compound was tested in vitro against Pseudomonas aeruginosa 28, by gradient-plate test; assay type: functional; summary of the method: as §2
Shigella sonnei [8] = experiment: Compound was tested in vitro against Shigella sonnei C-10, by gradient-plate test; assay type: functional; summary of the method: as §2
Staphylococcus aureus [9] = experiment: In vitro antibacterial activity against […] U.C-76.; assay type: functional; summary of the method: as §2
Plasmodium berghei [10] = experiment: Antimalarial activity as change in MST against drug-sensitive Plasmodium berghei infected mice (Mus musculus) at 160 mg/kg subcutaneous dose after 72h; assay type: functional
Plasmodium berghei [11] = experiment: Antimalarial activity as change in MST for drug-sensitive Plasmodium berghei infected mice (Mus musculus) at 40 mg/kg subcutaneous dose over 72hr; assay type: functional
Enterococcus faecalis = experiment: In vitro antibacterial activity against Streptococcus faecalis MGH-2.; assay type: functional; summary of the method: as §2
Escherichia coli [12] = experiment: Compound was tested in vitro against Escherichia coli Vogel, by gradient-plate test; assay type: functional; summary of the method: as §2
Plasmodium berghei [13] = experiment: Antimalarial activity as survivor numbers at day 60 for drug-sensitive Plasmodium berghei infected mice (Mus musculus) at 40 mg/kg over 72 hr; assay type: functional; summary of the method: as §1
Plasmodium berghei [14] = experiment: Antimalarial activity as toxic deaths 2-5 days post infection for drug-sensitive Plasmodium berghei infected mice (Mus musculus) at 320 mg/kg subcutaneous dose over 72 hrs; assay type: functional
Summary of the method: (§3)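 P. berghei (drug-sensitive) infected mice dosed once subcutaneously 72 h postinfection, compound in sesame or peanut oil. Read-out is the count of deaths on days 2–5 after infection, attributed to drug toxicity. Five animals per dose level, or 10 where indicated.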

Plasmodium berghei [15] = experiment: Antimalarial activity as toxic deaths 2-5 days post infection for drug-sensitive Plasmodium berghei infected mice (Mus musculus) at 640 mg/kg subcutaneous dose over 72 hr; assay type: functional; summary of the method: as §3
Plasmodium berghei [16] = experiment: Antimalarial activity as survivor numbers at day 60 against drug-sensitive Plasmodium berghei infected mice (Mus musculus) at 160 mg/kg subcutaneous dose after 72 hr; assay type: functional; summary of the method: as §1
Plasmodium berghei [17] = experiment: Antimalarial activity as change in MST for drug-sensitive Plasmodium berghei infected mice (Mus musculus) at 80mg/kg subcutaneous dose over 72h; assay type: functional
[18] = tested on: Mycobacterium tuberculosis; experiment: In vitro antibacterial activity against Mycobacterium tuberculosis H37Rv.; assay type: functional
Summary of the method: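 Mycobacterium tuberculosis tested in vitro by gradient-plate test; minimum inhibitory concentration reported.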

Plasmodium berghei [19] = experiment: In vivo antimalarial activity against drug-sensitive Plasmodium berghei in mice (Mus musculus) after 320 mg/kg subcutaneous dose for 72 hrs as survivors 60 days post infection
Escherichia coli [20] = experiment: Tested in vitro against Escherichia coli Vogel. by gradient-plate test; assay type: functional; summary of the method: as §2
Plasmodium berghei [21] = experiment: Antimalarial activity as change in MST against drug-sensitive Plasmodium berghei infected mice (Mus musculus) at 20 mg/kg subcutaneous dose after 72h; assay type: functional
Pseudomonas aeruginosa [22] = experiment: In vitro against Pseudomonas aeruginosa 28. by gradient-plate test; assay type: functional; summary of the method: as §2
Plasmodium berghei [23] = experiment: Antimalarial activity as survivor numbers at day 60 for drug-sensitive Plasmodium berghei infected mice (Mus musculus) at 640 mg/kg subcutaneous dose over 72 hr; assay type: functional; summary of the method: as §1
Shigella sonnei [24] = experiment: In vitro antibacterial activity against Shigella sonnei C-10.; assay type: functional; summary of the method: as §2

Nc1nc(N)c2cc(S(=O)(=O)c3ccc4ccccc4c3)ccc2n1
survivors at day 60 (Plasmodium berghei [1]): 5
survivors at day 60 (Plasmodium berghei [2]): 5
survivors at day 60 (Plasmodium berghei [3]): 5
survivors at day 60 (Plasmodium berghei [4]): 5

Nc1nc(N)c2cc(S(N)(=O)=O)ccc2n1
MIC (Staphylococcus aureus [5]): > 25 µg/mL
Delta MST (Plasmodium berghei [6]): 0.3 days
MIC (Pseudomonas aeruginosa [7]): > 25 µg/mL
MIC (Shigella sonnei [8]): > 25 µg/mL
MIC (Staphylococcus aureus [9]): > 25 µg/mL
Delta MST (Plasmodium berghei [10]): 0.3 days
Delta MST (Plasmodium berghei [11]): 0.1 days
MIC (Enterococcus faecalis): > 25 µg/mL
MIC (Escherichia coli [12]): > 25 µg/mL

Nc1nc(N)c2c(Cl)c(NCc3ccc(Cl)c(Cl)c3)ccc2n1
survivors at day 60 (Plasmodium berghei [13]): 5
survivors at day 60 (Plasmodium berghei [1]): 5
toxic deaths (Plasmodium berghei [14]): 5
toxic deaths (Plasmodium berghei [15]): 5
survivors at day 60 (Plasmodium berghei [16]): 5

Nc1nc(N)c2cc(S(=O)(=O)N3CCOCC3)ccc2n1
MIC (Staphylococcus aureus [5]): > 25 µg/mL
Delta MST (Plasmodium berghei [17]): 14.5 days
MIC [18]: > 25 µg/mL
MIC (Staphylococcus aureus [9]): 2 µg/mL (≈ 6.47 µM)
survivors at day 60 (Plasmodium berghei [19]): 5
MIC (Escherichia coli [20]): > 25 µg/mL
Delta MST (Plasmodium berghei [21]): 1.7 days
MIC (Pseudomonas aeruginosa [22]): > 25 µg/mL
Delta MST (Plasmodium berghei [11]): 4.7 days
MIC (Enterococcus faecalis): < 0.25 µg/mL
survivors at day 60 (Plasmodium berghei [16]): 10
survivors at day 60 (Plasmodium berghei [23]): 10
MIC (Shigella sonnei [24]): > 25 µg/mL
